Source: PubChem BioAssay (several laboratories)
In the library only some 2.1% were active in any assay of this set; here they are far more common.
eIF4H inh – human eIF4H binding inhibitors, primary screen, translation initiation inhibitor project, biochemical, uHTS, fluorescence polarization; eIF4H fluorescence polarization binding assay; inhibition, % at 35 µM; 0.94% of 290,000 active; Eukaryotic translation initiation factor 4H (Homo sapiens), Q15056;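 note: calls also rest on retests at 20 µM and on dose response follow-up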
EBNA-1 inhibitor – EBNA-1 DNA-binding inhibitors, primary screen, biochemical, fluorescence polarization. inhibition, % at 14.8 µM. 0.34% of 300,000 active. AID 1950, 2009; in the data active = inhibition above about 28%
MLLE-PAM2 inh – inhibitors of PABP1 MLLE–PAM2 peptide binding, primary screen, biochemical, fluorescence polarization, FITC-PAM2, GST-MLLE; Polyadenylate-binding protein 1 (Homo sapiens), P11940; inhibition, % at 20 µM; 0.36% of 360,000 active; AID 588489, 2011; in the data active = inhibition above about 35%, passing the limit was not always enough;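 note: plate controls were DMSO wells with GST-MLLE for no effect and wells lacking GST-MLLE protein for full effect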
ZTA DNA inh – counter-screen for EBNA-1 inhibitors: inhibitors of Epstein-Barr virus ZTA | P03206 | ZTA-DNA binding, fluorescence polarization | inhibition, % at 11 µM | 0.15% of 320,000 active | AID 2234; in the data active = inhibition above about 33%
Target sequence (P03206 whole entry, looked up): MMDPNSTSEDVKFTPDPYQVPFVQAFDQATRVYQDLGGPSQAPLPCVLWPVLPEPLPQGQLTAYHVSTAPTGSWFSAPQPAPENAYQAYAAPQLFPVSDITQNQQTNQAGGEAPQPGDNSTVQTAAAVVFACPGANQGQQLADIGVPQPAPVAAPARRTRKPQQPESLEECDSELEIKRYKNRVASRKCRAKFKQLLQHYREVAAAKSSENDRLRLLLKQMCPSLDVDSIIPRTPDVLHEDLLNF
PABP polyA inh – PABP poly(A) RNA binding inhibitors, primary screen, biochemical, fluorescence polarization, uHTS | Polyadenylate-binding protein 1 (Homo sapiens), P11940 | AID 2014, 2009 | inhibition, % at 35 µM | 1% of 290,000 active;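 note: calls also rest on retests at 20 µM and on dose response follow-up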
HCV NS3 hel inh – inhibitors of HCV NS3 helicase, primary screen, biochemical, Cy5 molecular beacon fluorescence; 0.56% of 290,000 active; Hepatitis C virus NS3 helicase; NS3 helicase DNA unwinding; inhibition, % at 10.9 µM;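 active = inhibition above the mean of all tested compounds plus 3 SD, set per campaign, cut at about 35% in these data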;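 note: 0% = DMSO wells and 100% = thioflavine S control wells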
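Assay system: hepatitis C virus NS3 helicase domain fragment enzyme. Also added: annealed dual-labelled DNA beacon duplex, ATP-started. Timing: 1 h reaction at 25 °C, ATP-initiated. Technique: Cy5 fluorescence at 0 and 60 min, beacon hairpin quenching. Evaluation: % inhibition of unwinding. Replication: one well per compound.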
* = called active by the depositor; ? = inconclusive; . = not tested or not shown; + = active, no number. Unless noted, the rule behind the calls is not given here.

SMILES	eIF4H inh	EBNA-1 inhibitor	MLLE-PAM2 inh	ZTA DNA inh	PABP polyA inh	HCV NS3 hel inh
c1ccc(Cc2nnc3n2CCCCC3)cc1	-9	12	3	-2	-3	-3
CC(C)(C)OC(=O)CN1C(=O)S/C(=C\c2ccc(-c3cccc(C(=O)O)c3)o2)C1=O	65*	-15	.	10	41	-39
O=C(CSc1ncn(-c2ccccc2)n1)c1cccs1	-6	17	38*	12	-6	-17
Nc1nc2ncc(C(=O)c3cc(Cl)cc(Cl)c3O)cc2s1	89*	-1	-10	8	69	18
CCOc1cc(/C=N/Nc2nc(Nc3ccccc3)nc(N3CCCCC3)n2)ccc1OCC(=O)O	2	-2	7	-15	?	15
CCOc1ccc(CNS(=O)(=O)c2ccc3c(c2)CC(=O)N3C)cc1	2	4	20	10	-1	0
CCCN(CC(=O)Nc1ccccc1C)C(=O)COC(=O)CSc1ccc([N+](=O)[O-])cc1	.	-4	40*	-5	.	.
COC(=O)c1ccc(CNC(=O)c2c3c(nc4ccccc24)CCN(Cc2ccccc2)C3)cc1	87*	4	-20	-17	+	-44
O=C(CNC(=S)N(CCCN1CCOCC1)Cc1cccs1)NC1CCCC1	4	3	-119	-4	-4	-4
CCN1CCN(Cc2c(O)ccc3c2O/C(=C\c2ccccc2)C3=O)CC1	?	8	16	10	-3	7
O=C(Nc1c(C(=O)c2ccccc2)oc2ccccc12)c1cc(-c2ccccc2O)n[nH]1	-1	17	14	3	4	-5
CC[N+](C)(CC)CCC(c1ccccc1)C1CCCCC1 (stereo not given)	34	3	-121	-4	87*	-6
COc1cc(/C=N/NC(N)=S)ccc1OCC(=O)Nc1ccc(C)cc1	-10	47*	-51	34*	-9	-7
COc1ccc(C(=O)Nc2nnc(-c3ccco3)s2)cc1	34	-2	-7	-14	10	26
O=C(O)CNc1ccccc1C(=O)O	74*	8	3	10	39	4
Oc1ccc2ccccc2c1C=Nc1ccc(Cl)cn1	85*	16	-10	1	+	10
Cc1ccc(C(O)c2ncc(-c3ccccc3Cl)[nH]2)cc1 (stereo not given)	.	.	-4	.	.	.
Cc1ccc(-c2nc3c(c(=O)[nH]c(=O)n3Cc3ccccc3)n2C)o1	88*	.	3	.	+	16
NC(=O)CC1NC(=O)c2cc([N+](=O)[O-])cc(I)c2OCCC(C(N)=O)NC(=O)[C@@H]2CCCN2C1=O (stereo not given in full)	+	0	.	-4	59	-3
O=C(Nc1cccs1)Nc1c(F)c(F)cc(F)c1F	69*	-8	12	-10	2.5*	4
NNC(=O)COc1ccc(F)cc1	-3	-8	6	11	-1	4
Nc1nnc(CC(=O)N/N=C/c2ccc(-c3ccc(F)cc3)o2)s1	-1	6	-16	-10	-1	9
CCOCC(=O)Nc1c(C(=O)N2CCN(c3ncccn3)CC2)oc2ccccc12	-6	1	10	-21	-1	0
CCOC(=O)c1c(NC(=O)c2ccccc2Cl)sc2c1CCc1ccccc1-2	1	5	23	8	-1	-6
CCCNC(=O)OC[C@H]1O[C@H](CCO/N=C/C[C@@H]2C=C[C@H](OC(C)=O)[C@@H](COC(C)=O)O2)C=C[C@@H]1Oc1ccc(OC)cc1	2	-7	.	5	-2	-12
SMILES	eIF4H inh	EBNA-1 inhibitor	MLLE-PAM2 inh	ZTA DNA inh	PABP polyA inh	HCV NS3 hel inh
Cc1c(C(=O)OC2CCCC2)[nH]c2c1C(=O)CC(c1ccco1)C2 (stereo not given)	28	8	-20	3	-4	18
O=C(COC(=O)c1ccc(CSc2ccc(Cl)cc2)cc1)Nc1ccccc1	-9	29*	-8	3	-11	-10
Cc1cc(/C=C2\C(=N)N3N=C(c4ccco4)SC3=NC2=O)c(C)n1Cc1ccccc1	36	-5	-19	7	2	24
O=C1CC(c2ccccc2)Cc2nc3nc(C(F)(F)F)nn3cc21 (stereo not given)	92*	9	14	-2	102*	17
COc1ccccc1N(Cc1cc(=O)[nH]c2ccccc12)C(C)=O	-8	2	-2	7	0	15
N#Cc1cc2c(nc1SCC(O)CS(=O)(=O)Cc1ccccc1)CCCC2 (stereo not given)	-4	-1	6	6	-5	3
COc1ccc(C(=S)N2CCC(C(N)=O)CC2)cc1Br	-8	-15	42*	3	-14	7
Cc1cc(/C=c2\sc3nc4ccccc4n3c2=O)c(C)n1-c1ccc(C(=O)O)cc1	64	.	-44	.	0.7*	17
COc1ccc2nc(Cl)c(C3CC(c4ccco4)=NN3C(=O)CCCC(=O)O)cc2c1 (stereo not given)	68	17	1	12	38	23
CC1(C)N=C(SCC(=O)Nc2ccccc2)C(c2ccc(Cl)cc2)=N1	-4	7	44*	9	4	-6
COC(=O)c1ccccc1NC(=O)c1noc2c1CCC2	83*	3	22	1	56*	.
CCCCN(CCCC)S(=O)(=O)c1ccc(N2CCCC2=O)c([N+](=O)[O-])c1	.	7	-2	-3	.	-3
Cc1ccc(N=Nc2c(C)[nH]n(C(N)=S)c2=O)cc1	13	2	14	9	12	-3
O=C(NNC(=O)c1ccncc1)Nc1ccc([N+](=O)[O-])cc1	-1	0	-8	3	58*	-9
O=C1CCCC2=C1C(c1ccc(Cl)cc1)n1c(s/c(=C\c3ccc4ccncc4c3)c1=O)=N2 (stereo not given)	55*	-2	-53	-13	+	10
COc1cc(CCC(=O)O)on1	-6	-10	11	4	11	-1
CCCS(=O)(=O)c1ccc(COC(=O)c2cccc(NC(=O)C(C)C)c2)cc1	+	-18	5	3	54*	-4
Cc1ccc(C)c(NC(=O)CCNS(=O)(=O)c2ccc3[nH]c(=O)oc3c2)c1	73*	13	-16	5	28	8
Cc1ccccc1NC(=O)NC(N)=O	-1	3	19	13	24	-2
c1ccc(Nc2nc3ccccc3n3nnnc23)cc1	?	8	22	-5	?	-12
COCc1cc(CN2CCCC2)c(O)c2ncccc12	18	-4	10	8	-6	-4
